Active and inactive are the calls of the source. The rule behind the calls is not given here.
Assays:
H460 [1] = test: Inhibition of PI3K in human H460 cells assessed as Akt phosphorylation at Ser 473 upto 30 uM; type: cell-based
Summary of the method: (§1)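 Human NSCLC H-460 cells; PI3K activity read as Akt phosphorylation at Ser 473 and mTOR activity as p70S6 kinase phosphorylation at Thr 389. Compounds were screened at 10 µM, and some up to 30 µM. Activity was reported as % inhibition. LY-294002 served as the reference inhibitor at 30 µM.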

[2] = target: T1, Hypoxia inducible factors; HIF-1-alpha, HIF-2-alpha (Homo sapiens, UniProt Q16665+Q99814); test: Inhibition of hypoxia-induced HIF1 activation in human U251HRE cells by cell based reporter gene assay
[3] = target: Phosphatidylinositol 4,5-bisphosphate 3-kinase catalytic subunit alpha isoform (Homo sapiens, UniProt P42336); test: Inhibition of human recombinant PI3K-alpha assessed as formation of PI3P from PI by cell free kinase assay
Phosphatidylinositol 4,5-bisphosphate 3-kinase catalytic subunit alpha isoform, sequence (P42336 whole entry, canonical isoform): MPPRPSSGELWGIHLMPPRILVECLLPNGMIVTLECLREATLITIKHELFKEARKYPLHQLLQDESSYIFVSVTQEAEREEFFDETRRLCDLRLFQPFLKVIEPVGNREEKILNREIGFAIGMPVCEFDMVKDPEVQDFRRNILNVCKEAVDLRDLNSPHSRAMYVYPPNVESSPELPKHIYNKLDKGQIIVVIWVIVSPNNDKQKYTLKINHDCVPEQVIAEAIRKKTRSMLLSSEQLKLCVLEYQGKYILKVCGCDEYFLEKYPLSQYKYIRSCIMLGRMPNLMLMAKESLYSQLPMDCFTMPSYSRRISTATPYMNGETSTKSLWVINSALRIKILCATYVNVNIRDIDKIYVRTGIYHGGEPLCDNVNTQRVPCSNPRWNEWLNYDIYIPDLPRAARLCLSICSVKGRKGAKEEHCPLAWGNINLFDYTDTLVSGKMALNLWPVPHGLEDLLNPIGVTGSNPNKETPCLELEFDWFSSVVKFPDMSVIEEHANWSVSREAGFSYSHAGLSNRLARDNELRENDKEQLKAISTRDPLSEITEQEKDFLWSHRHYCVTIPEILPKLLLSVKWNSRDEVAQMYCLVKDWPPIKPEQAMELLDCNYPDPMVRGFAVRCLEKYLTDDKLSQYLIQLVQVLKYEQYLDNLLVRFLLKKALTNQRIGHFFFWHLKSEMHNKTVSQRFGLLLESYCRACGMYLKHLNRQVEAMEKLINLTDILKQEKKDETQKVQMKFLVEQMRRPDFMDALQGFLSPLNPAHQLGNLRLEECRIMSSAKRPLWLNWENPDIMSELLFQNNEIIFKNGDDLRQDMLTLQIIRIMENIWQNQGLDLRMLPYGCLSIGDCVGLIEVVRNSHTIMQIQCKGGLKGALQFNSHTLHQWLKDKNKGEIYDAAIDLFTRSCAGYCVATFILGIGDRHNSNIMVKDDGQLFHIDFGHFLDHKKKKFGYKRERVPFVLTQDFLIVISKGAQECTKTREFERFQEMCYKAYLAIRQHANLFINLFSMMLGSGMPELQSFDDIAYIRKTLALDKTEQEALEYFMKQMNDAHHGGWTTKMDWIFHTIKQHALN
Summary of the method: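 Cell-free kinase assay with recombinant PI3Kα (p110α). The read-out was PI3P formed from the substrate phosphatidylinositol. An IC50 was derived.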

[4] = target: Serine/threonine-protein kinase mTOR (Homo sapiens) (UniProt P42345); test: Inhibition of mTOR in human H460 cells assessed as p70S6 phosphorylation at Thr 389 at 10 uM; type: cell-based; summary of the method: as §1
[5] = target: Serine/threonine-protein kinase mTOR (Homo sapiens) (UniProt P42345); test: Inhibition of mTOR in human H460 cells assessed as p70S6 phosphorylation at Thr 389 upto 30 uM; type: cell-based; summary of the method: as §1
[6] = target: Hypoxia-inducible factor 1-alpha (Homo sapiens) (UniProt Q16665); test: Inhibition of HIF1alpha
Hypoxia-inducible factor 1-alpha (Homo sapiens), sequence (Q16665 whole entry, looked up): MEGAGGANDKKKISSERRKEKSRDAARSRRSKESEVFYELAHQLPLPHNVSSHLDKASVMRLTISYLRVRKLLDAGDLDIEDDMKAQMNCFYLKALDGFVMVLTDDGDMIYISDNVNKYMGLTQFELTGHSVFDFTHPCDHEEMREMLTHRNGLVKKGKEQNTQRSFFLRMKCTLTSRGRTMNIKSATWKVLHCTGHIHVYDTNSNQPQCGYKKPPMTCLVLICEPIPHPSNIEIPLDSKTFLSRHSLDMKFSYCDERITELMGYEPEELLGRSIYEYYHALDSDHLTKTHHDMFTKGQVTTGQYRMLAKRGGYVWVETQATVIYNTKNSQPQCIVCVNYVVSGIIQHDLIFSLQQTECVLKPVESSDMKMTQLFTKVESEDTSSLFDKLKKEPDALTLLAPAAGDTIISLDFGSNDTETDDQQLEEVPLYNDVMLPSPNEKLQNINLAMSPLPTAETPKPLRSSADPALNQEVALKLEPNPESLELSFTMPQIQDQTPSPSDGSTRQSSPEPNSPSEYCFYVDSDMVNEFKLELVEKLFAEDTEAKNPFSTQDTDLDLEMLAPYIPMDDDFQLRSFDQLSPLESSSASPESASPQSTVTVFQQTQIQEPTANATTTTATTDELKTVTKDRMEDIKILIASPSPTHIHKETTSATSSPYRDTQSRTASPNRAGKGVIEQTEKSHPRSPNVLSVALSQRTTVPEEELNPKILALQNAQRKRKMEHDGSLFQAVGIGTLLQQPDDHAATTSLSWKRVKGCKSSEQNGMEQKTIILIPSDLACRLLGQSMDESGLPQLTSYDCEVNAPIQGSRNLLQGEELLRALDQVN
Summary of the method: (§2)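 HRE-driven cell-based reporter gene assay of HIF-1 activation. Activation was induced by hypoxia (1% O2, 94% N2, 5% CO2) or by DFX. Compounds were tested up to 30 µM and an IC50 was derived. YC-1 served as the reference inhibitor.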

[7] = target: Hypoxia-inducible factor 1-alpha (Homo sapiens) (UniProt Q16665); test: Inhibition of HIF1-alpha at 30 uM; summary of the method: as §2
H460 [8] = test: Inhibition of PI3K in human H460 cells assessed as Akt phosphorylation at Ser 473 at 10 uM; type: cell-based; summary of the method: as §1
H460 [9] = test: Inhibition of PI3K in human H460 cells assessed as Akt phosphorylation at 3 uM by Western blot
[10] = target: Serine/threonine-protein kinase mTOR (Homo sapiens) (UniProt P42345); test: Inhibition of mTOR in human H460 cells assessed as 4E-BP1 phosphorylation at 3 uM by Western blot; type: cell-based
Summary of the method: (§3)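 H460 cells were stimulated with 20% FCS in the presence of test compound at 3 or 10 µM, alongside untreated and FCS-only controls. Phosphorylation was assessed by Western blot.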

[11] = target: Serine/threonine-protein kinase mTOR (Homo sapiens) (UniProt P42345); test: Inhibition of mTOR in human H460 cells assessed as 4E-BP1 phosphorylation at 10 uM by Western blot; type: cell-based; summary of the method: as §3
H460 [12] = test: Inhibition of PI3K in human H460 cells assessed as Akt phosphorylation at 10 uM by Western blot
[13] = target: T1, Hypoxia inducible factors; HIF-1-alpha, HIF-2-alpha; test: Inhibition of HIF1 in human U251HRE cells at 10 uM by Western blot; type: cell-based
Summary of the method: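 U251-HRE-Luc cells were induced with DFX for 6 h in the presence of test compound at 10 µM, alongside untreated and DFX-only controls. HIF-1 was assessed by Western blot.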

Row | Activity [2] | Activity [3] | Activity [5] | SMILES | Activity (H460 [1]) | inhibition (H460 [8]) | further results
1 | inactive | inactive | – | COc1ccc2c(Nc3ccc(C(C)=O)cc3)c3ccoc3nc2c1 | inactive | – | inhibition [4]: 53%
2 | inactive | inactive | – | O=[N+]([O-])c1ccc(Sc2c3cc4c(cc3nc3occc23)OCO4)cc1 | inactive | – | inhibition [4]: 44%
3 | – | – | – | O=c1cc(N2CCOCC2)oc2c(-c3ccccc3)cccc12 | – | – | inhibition (H460 [1]): 40%; inhibition [5]: 45%
4 | inactive | inactive | inactive | COc1ccc2c(Sc3ccc(C#N)cc3)c3ccoc3nc2c1 | inactive | – | Activity [6]: inactive
5 | – | – | inactive | COc1ccc2c(OC)c3ccoc3nc2c1 | inactive | – | Activity [7]: inactive
6 | inactive | inactive | – | O=[N+]([O-])c1ccc(Oc2c3cc4c(cc3nc3occc23)OCO4)cc1 | inactive | – | inhibition [4]: 47%
7 | inactive | inactive | inactive | COc1ccc2c(Oc3cccc([N+](=O)[O-])c3)c3ccoc3nc2c1 | – | 43% | –
8 | inactive | inactive | inactive | O=[N+]([O-])c1cn(-c2c3cc4c(cc3nc3occc23)OCO4)cn1 | – | 57% | –
9 | inactive | inactive | inactive | Fc1ccc(Oc2c3cc4c(cc3nc3occc23)OCO4)cc1 | – | 45% | –
10 | inactive | inactive | inactive | COc1cc2nc3occc3c(-n3ccnc3)c2cc1OC | – | 64% | –
11 | inactive | inactive | inactive | COc1ccc2c(Oc3cccnc3)c3ccoc3nc2c1 | – | 67% | –
12 | – | – | – | COc1ccc2c(Sc3ccc([N+](=O)[O-])cc3)c3ccoc3nc2c1 | – | 48% | Activity (H460 [9]): Active; Activity [10]: Active; Activity [11]: Active; Activity [6]: Active; Activity (H460 [12]): Active; Activity [13]: Active; IC50 [2]: 3 µM; IC50 [3]: 4 µM; inhibition [4]: 49%
13 | inactive | inactive | inactive | COc1ccc2c(-n3ccnc3)c3ccoc3nc2c1 | – | 64% | –
14 | inactive | inactive | inactive | COc1cc2nc3occc3c(Oc3cccnc3)c2cc1OC | – | 43% | –
15 | inactive | inactive | inactive | COc1cc2nc3occc3c(-n3cnc([N+](=O)[O-])c3)c2cc1OC | – | 58% | –
16 | inactive | inactive | inactive | COc1ccc2c([S+]([O-])c3ccc([N+](=O)[O-])cc3)c3ccoc3nc2c1 (centres undefined) | inactive | – | Activity [6]: inactive
17 | inactive | inactive | inactive | COc1ccc2c(Sc3ccc(Br)cc3)c3ccoc3nc2c1 | inactive | – | Activity [6]: inactive
18 | inactive | inactive | – | c1cncc(Oc2c3cc4c(cc3nc3occc23)OCO4)c1 | inactive | – | inhibition [4]: 51%
19 | inactive | inactive | – | c1cn(-c2c3cc4c(cc3nc3occc23)OCO4)cn1 | – | 40% | inhibition [4]: 45%
20 | inactive | inactive | inactive | COc1ccc2c(Sc3ccc(C(=O)O)cc3)c3ccoc3nc2c1 | inactive | – | Activity [6]: inactive
21 | inactive | inactive | inactive | COc1ccc2c(N3CCN(C(C)=O)CC3)c3ccoc3nc2c1 | – | 58% | –
22 | inactive | inactive | inactive | COc1cc2nc3occc3c(Sc3ccc([N+](=O)[O-])cc3)c2cc1OC | inactive | – | –
23 | inactive | inactive | inactive | N#Cc1ccc(Oc2c3cc4c(cc3nc3occc23)OCO4)cc1 | – | 58% | –
